Key:
[1] = test system: Spodoptera littoralis; test: Insecticidal activity against Spodoptera littoralis larvae assessed as growth inhibition after 5 days; assay type: functional, organism-based
Outline: (§1)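 Larvae kept 5 days in a moist chamber at 29 °C in darkness, then survival and larval weight compared with a carrier-only control group. Run in triplicate; LC50 (survival) and EC50 (growth) from dose-response curves by probit-log analysis.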

[2] = test system: Spodoptera littoralis; test: Insecticidal activity against Spodoptera littoralis larvae assessed as survival rat after 5 days; assay type: functional; outline: as §1
[3] = test system: Lymantria dispar; test: Insecticidal activity against Lymantria dispar larvae assessed as mean weight of surviving larvae after 8 days; assay type: functional, organism-based
Outline: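 Freshly hatched larvae (n = 10) from a laboratory colony reared on wheat germ-casein diet, fed diet spiked with 1 μg – 100 μg/g fresh wt of compound. Kept 8 days in a moist chamber at 26 °C in darkness. Mean weight of surviving larvae compared with controls. Commercial azadirachtin (>96%) as positive control. Three replicates; LC50/EC50 from dose-response curves by probit-log analysis.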

Row | Compound | EC50 [1] | LC50 [2] | EC50 [3]
1 | COC(=O)[C@H]1[C@@H](OC(C)=O)[C@@]2(O)c3c(cc4c(c3OC)OCO4)O[C@@]2(c2ccc(OC)cc2)[C@@H]1c1ccccc1 | 1.2 µg/g | 12.2 µg/g | –
2 | COc1ccc(C2C(=O)Oc3cc4c(c(OC)c32)OCO4)cc1 (stereo unspecified) [AGLALACTONE] | > 100 µg/g | >100 µg/g | –
3 | C/C=C(\C)C(=O)O[C@H]1C[C@@H](OC(C)=O)[C@@]2(C(=O)OC)CO[C@H]3[C@@H](O)[C@@](C)([C@]45O[C@@]4(C)[C@@H]4C[C@H]5O[C@@H]5OC=C[C@@]54O)[C@H]4[C@]1(CO[C@]4(O)C(=O)OC)[C@@H]32 [AZADIRACHTIN A] | 0.11 µg/g | 6.1 µg/g | 0.6 µg/g
4 | CC(=O)N(CCCCNC(=O)/C=C/c1ccccc1)C(=O)CCc1ccccc1 [EDULIMIDE] | > 250 µg/g | >250 µg/g | –
5 | COc1cc(C[C@H]2CO[C@H](c3ccc(O)c(OC)c3)[C@H]2COC(C)=O)ccc1O [LARICIRESINOL ACETATE] | > 250 µg/g | >250 µg/g | –
6 | COC(=O)[C@H]1[C@@H](O)[C@@]2(O)c3c(cc4c(c3OC)OCO4)O[C@@]2(c2ccc(OC)cc2)[C@@H]1c1ccccc1 [PANNELLIN] | 0.24 µg/g | 2.1 µg/g | 1.4 µg/g
7 | CC(C)(O)C(=O)NC1CCCN1C(=O)/C=C/c1ccccc1 (stereo unspecified) [PIRIFERINOL] | > 250 µg/g | >250 µg/g | –

Reference: ChEMBL document CHEMBL1151321, “Bisamides, lignans, triterpenes, and insecticidal Cyclopenta[b]benzofurans from Aglaia species” (J Nat Prod, 1998)
